Columns and labels:
CRBPI [1] = molecular target: T1, CRBPI (Rattus norvegicus, UniProt P02696); type: binding; details: excitation spectra pre- and post-column
T1 sequence (P02696 1-135): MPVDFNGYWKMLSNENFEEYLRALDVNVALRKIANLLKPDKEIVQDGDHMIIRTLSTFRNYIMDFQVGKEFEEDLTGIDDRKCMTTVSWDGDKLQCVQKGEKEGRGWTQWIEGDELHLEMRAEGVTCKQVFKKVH
Procedure, shortened: (§1)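 Sephadex G-50 (fine) was equilibrated for several days in 20 mM KH2PO4, 100 mM KCl, pH 7.4. Small syringe columns were poured, a separate one for each protein–ligand pair. E. coli-expressed, FPLC-purified protein carried bound retinol. Excitation spectra of the complex were recorded before and after passage, with roughly equivalent free retinol in buffer as reference. Blanks were subtracted.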

CRBPII = molecular target: T2, CRBPII (Rattus norvegicus, UniProt P06768); type: binding; details: excitation spectra pre- and post-column
T2 sequence (P06768 1-134): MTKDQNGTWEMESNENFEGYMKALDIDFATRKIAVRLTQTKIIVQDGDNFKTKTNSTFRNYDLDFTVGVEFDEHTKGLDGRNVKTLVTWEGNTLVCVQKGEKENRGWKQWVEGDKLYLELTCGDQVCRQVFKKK
Procedure, shortened: as §1

CRBPI [2] = molecular target: T1, CRBPI; assay: Fluorescence titration binding of retinoids to CRBPI; details: for affinity of CRBPI compared to CRBPII (fold stronger): ratio of Kd′ values CRBPII/CRBPI
CRBPI and II = details: 19F NMR estimate; cited from earlier work

| elution of complex with CRBPI through Sephadex G-50 (CRBPI [1]) | elution of complex with CRBPII through Sephadex G-50 (CRBPII) | CRBPI affinity for 9-cis-retinol relative to all-trans- and 13-cis-retinol (fold lower) (CRBPI [2]; ratio of Kd′ values) | affinity of CRBPI compared to CRBPII (fold stronger) (CRBPI [2]) | SMILES | Kd′ value of CRBPI relative to CRBPII (fold less) (CRBPI and II) |
| --- | --- | --- | --- | --- | --- |
| eluted bound | eluted bound | ~ 3 fold | ~ 6 fold | CC1=C(/C=C/C(C)=C\C=C\C(C)=C\CO)C(C)(C)CCC1 [9-cis-retinol] | – |
| bound | bound | – | ~ 3 fold | CC1=C(/C=C/C(C)=C/C=C/C(C)=C/CO)C(C)(C)CCC1 [all-trans-retinol] | 10–100 fold |

— paper PMC4113001 (Biochimica et biophysica acta, 2011)
